Screening results as filed in PubChem BioAssay.
This is a sample that favours compounds with a hit; in the whole collection about 2.9% have one here.
Dynein cargo inh = inhibitors of GR-EGFP nuclear translocation, primary screen, dynein cargo transport inhibitor project, imaging, high-content, 3617.4 mouse cells | test concentration mostly 20 µM; stimulated with dexamethasone, 1 µM; hits give low values | z-score, hits read low | hit rate 0.47% among 220,000 | AID 1381, 2008;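 active means plate z-score of nuclear minus cytoplasmic receptor signal below a set negative limit, without overly bright fluorescence or cell loss, cut at about -3.5 in these data, passing the limit was not always enough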;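 further: z-score of nuclear minus cytoplasmic ring GR-EGFP intensity difference per well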
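medium = tetracycline-free induction medium containing charcoal-stripped FBS | probe or stimulus = dexamethasone, 1.0 µM final | timing = 48 h induction, then 1 h compound, then 30 min agonist, 37 °C | detection = automated 10x imaging of fixed Hoechst-stained cells | read-out basis = nuclear versus cytoplasmic GR-EGFP signal, averaged per well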
MEKK2mut PB1 HTS = MEK5 binding signal on mutant MEKK2 PB1, primary screen, biochemical, multiplex bead flow cytometry, Alexa488-MEK5. hit rate 0.35% among 290,000. Alexa488-MEK5 binding to MEKK2 mutant. percent response, % at 10 µM. AID 1530, 2009; in the data active means percent response above about 24%, passing the limit was not always enough
MEKK2wt PB1 HTS = modulators of MEK5 binding to wildtype MEKK2, primary screen, biochemical, multiplex bead flow cytometry, Alexa488-MEK5; Mitogen-activated protein kinase kinase kinase 2 (Homo sapiens), Q9Y2U5; Alexa488-MEK5 binding to MEKK2 WT; actives lie on both sides; binding response (% of control), % at 10 µM; hit rate 1.1% among 290,000; AID 1531, 2009; in the data active means binding response below about 67% or above about 130%
MEKK3 PB1 HTS = modulators of MEKK3-MEK5 PB1 binding, primary screen, biochemical, wildtype MEKK3, multiplex bead flow cytometry, Alexa488-MEK5; AID 1529, 2009; bead-based flow cytometry, Alexa488-MEK5 binding to MEKK3; actives lie on both sides; 0 = blocked by unlabeled MEK5, 100 = vehicle; binding response (% of control), % at 10 µM; hit rate 1.4% among 290,000; Mitogen-activated protein kinase kinase kinase 3 (Homo sapiens), Q99759;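 active means binding response more than 3 SD above or below the average of its plate-row segment, actives on both sides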;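 further: Alexa488 bead fluorescence after subtracting the streptavidin-only scavenger bead signal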
Beta2AR agonist = beta2AR agonists driving receptor internalization, primary screen, cell-based, FAP fluorogen, flow cytometry | response, % (no concentration beside the values) | hit rate 0.43% among 340,000 | Am2.2-beta2AR cells | AID 504454, 2011 | Beta-2 adrenergic receptor (Homo sapiens), P07550;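 active means response above a set limit, near 3 SD of response in nonfluorescent compounds, cut at about 42% in these data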
ATG4B inh = ATG4B protease inhibitors, primary screen, biochemical, fluorescence, uHTS; inhibition, % at 8.33 µM; AID 504462, 2011; Cysteine protease ATG4B (Homo sapiens), Q9Y4P1; hit rate 0.51% among 340,000; ATG4B cleavage of LC3-PLA2, NBD-HPC fluorescence, 1 h; in the data active means inhibition above about 40%
Target sequence (Q9Y4P1 whole entry, looked up): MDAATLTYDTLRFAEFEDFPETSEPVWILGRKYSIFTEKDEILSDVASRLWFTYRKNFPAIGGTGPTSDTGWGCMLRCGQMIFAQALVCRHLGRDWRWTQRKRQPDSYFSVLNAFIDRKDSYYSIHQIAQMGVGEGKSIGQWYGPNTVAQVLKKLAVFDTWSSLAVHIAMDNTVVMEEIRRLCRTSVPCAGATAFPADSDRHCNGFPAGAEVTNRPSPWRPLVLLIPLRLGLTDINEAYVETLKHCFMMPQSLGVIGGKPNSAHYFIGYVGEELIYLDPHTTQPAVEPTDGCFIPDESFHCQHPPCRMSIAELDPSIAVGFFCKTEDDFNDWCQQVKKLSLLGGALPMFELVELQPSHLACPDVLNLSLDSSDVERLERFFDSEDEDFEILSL
ATG4B confirm = ATG4B protease inhibitors, retest, confirmation, biochemical, fluorescence, single concentration; hit rate 92% among 320; shares compounds with ATG4B inh; AID 504757, 2011; inhibition, % at 8.33 µM; ATG4B protease fluorescent substrate cleavage assay; in the data active means inhibition above about 39%
PLA2 ctr = PLA2 enzyme inhibition, counter-screen for ATG4B inhibitor project, biochemical, single concentration, uHTS hits. shares compounds with ATG4B inh. purified PLA2, NBD-C6-HPC fluorescence, 45 min. inhibition, % at 8.33 µM. hit rate 66% among 1,600. AID 588402, 2011; in the data active means inhibition above about 50%
Target sequence (P04054 whole entry, looked up): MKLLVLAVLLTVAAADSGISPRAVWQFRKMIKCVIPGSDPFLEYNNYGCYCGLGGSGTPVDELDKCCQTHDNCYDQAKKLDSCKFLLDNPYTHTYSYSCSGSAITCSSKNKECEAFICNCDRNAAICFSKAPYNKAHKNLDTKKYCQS
* marks the source's active call; other numbers are inactive results; . = no result shown.

SMILES	Dynein cargo inh	MEKK2mut PB1 HTS	MEKK2wt PB1 HTS	MEKK3 PB1 HTS	Beta2AR agonist	ATG4B inh	PLA2 ctr	others
O=S(=O)(Nc1nc2ccccc2nc1N1CCc2ccccc2C1)c1ccc(Cl)cc1	0.864	-3.0	92.0	96.0	12.9	40.1*	4.3	ATG4B confirm=85.5*
Nc1nn(-c2ccccc2)c(N)c1N=Nc1ccccc1	1.54	-2.0	101.0	97.0	-1.1	44.7*	41.8	ATG4B confirm=64.2*
Nn1c(SCC(=O)NC(=O)Nc2ccc3c(c2)OCCO3)nnc1C1CC1	0.179	-2.0	97.0	82.0	8.2	-4.6	.
Cc1cccc(N=Nc2c(C)nn(-c3ccccc3)c2N)c1C	-0.123	1.0	98.0	102.0	0.0	81.8*	89.7*
COc1ccc(S(=O)(=O)Nc2ccccc2OC)cc1NC(=O)CC1CC2CCC1C2 (stereo not drawn)	0.611	-1.0	104.0	101.0	0.0	-15.5	.
O=C(NCCC1=CCCCC1)Nc1ccc2nsnc2c1	1.55	-11.0	86.0	104.0	0.4	46.4*	50.0
O=C(O)/C=C/c1ccccc1Oc1ccc(Cl)cc1Cl	0.543	-2.0	96.0	105.0	4.8	41.4*	10.7	ATG4B confirm=68.3*
Cc1ccccc1C(=O)NC(=S)Nc1ccc(S(=O)(=O)N(C)c2ccccc2)cc1	-0.13	-1.0	99.0	104.0	-6.7	47.7*	57.0*
C=CCC1(CC=C)CCCN1C(=O)c1cc(COc2ccccc2SC)on1	.	-4.0	104.0	98.0	4.5	15.3	.
Cc1cccc(N=Cc2cc(Br)cc(Cl)c2O)c1	-0.74	-10.0	73.0	98.0	2.6	40.2*	30.7	ATG4B confirm=63.0*
O=S(=O)(c1ccc2c(c1)C(O)c1ccccc1CC2)C(F)(F)F (stereo not drawn)	.	.	.	.	-11.9	40.1*	59.8*
O=C(Nc1cc(S(=O)(=O)Nc2ccc(Cl)cc2)ccc1N1CCCCC1)c1ccc(F)cc1	0.447	-9.0	99.0	95.0	8.3	42.3*	27.5
O=C(C1=C[C@@H](C2CCCCC2)C[C@@H](OCCCCO)O1)N1CCN(Cc2ccc3c(c2)OCO3)CC1	-1.71	8.0	103.0	100.0	-2.8	-23.8	.
CC(Sc1ccc(Cl)cc1)C(=O)Nc1ccccc1-c1ccccc1 (stereo not drawn)	-0.415	-2.0	95.0	99.0	1.7	50.1*	33.8	ATG4B confirm=70.9*
COc1ccc(C(=O)c2cc([N+](=O)[O-])ccc2N2CCN(C)CC2)cc1	1.95	-6.0	98.0	90.0	-1.9	-6.1	.
CCOC(=O)CSc1nnc(-c2c[nH]c3ccccc23)n1CC	-0.864	18.0	118.0	117.0	29.0	4.3	.
O=C(c1ccc(F)c(S(=O)(=O)N2CCOCC2)c1)N1CCN(c2ccc(F)cc2)CC1	.	.	.	.	-1.2	-7.4	.
CCCOc1c(Br)cc(C(N)=O)cc1OCC	0.0769	-2.0	94.0	100.0	1.3	41.9*	56.1*
C/C(=N\NC(=O)c1cccc(S(=O)(=O)Nc2ccc(C)cc2C)c1)c1ccncc1	.	.	.	.	0.4	1.9	.
O=C(O)c1ccccc1C(=O)Nc1nc(-c2ccc3ccccc3c2)cs1	.	-5.0	97.0	100.0	-0.5	83.1*	84.4*
O=C1CCCC2=C1C(c1ccncc1)c1c(nc(SCc3ccccc3Cl)[nH]c1=O)N2 (stereo not drawn)	1.92	8.0	105.0	106.0	7.4	76.8*	81.0*
Cc1ccccc1N1CCN(C(=O)NCc2cccc(Cl)c2)CC1	.	-1.0	99.0	101.0	1.6	61.0*	72.7*
O=C1OC(c2ccccc2)C2(CCCC2)C(=O)C12CCCC2 (stereo not drawn)	-0.534	-1.0	105.0	106.0	4.1	0.3	.
CC(C)CCNC(=O)C1CCN(c2nnc(-n3cccc3)s2)CC1	-1.26	8.0	111.0	104.0	-10.5	-5.5	.
CC(NC(=O)c1ccccc1Br)c1nnc(SCC(=O)NC2=NCCS2)n1C (stereo not drawn)	.	-1.0	98.0	99.0	7.0	-2.9	.
SMILES	Dynein cargo inh	MEKK2mut PB1 HTS	MEKK2wt PB1 HTS	MEKK3 PB1 HTS	Beta2AR agonist	ATG4B inh	PLA2 ctr	others
CC1CC(C)CN(C(=O)C2CCN(S(=O)(=O)c3ccc4c(c3)CC(C)N4C(=O)C3CC3)CC2)C1 (stereo not drawn)	.	4.0	106.0	106.0	-16.3	43.2*	46.2	ATG4B confirm=59.9*
CCCCCC(O)CCc1n[nH]c(=S)n1-c1ccccc1 (stereo not drawn)	0.361	5.0	107.0	102.0	1.0	-4.9	.
Cc1sc(NC(=O)C2C3CCC(O3)C2C(=O)O)nc1-c1ccc(CC(C)C)cc1 (stereo not drawn)	0.81	-1.0	103.0	116.0	6.8	55.5*	69.1*
CCc1ccc(C(CNC(=O)c2ccc3c(=O)n(-c4ccccc4F)c(=S)[nH]c3c2)N(C)C)cc1 (stereo not drawn)	0.742	-1.0	109.0	108.0	-18.3	69.8*	82.8*
CCCCN1C(=O)/C(=C/C=C2\SCCN2C)SC1=S	0.115	-8.0	92.0	96.0	-53.1	72.5*	80.0*
CCOc1cc(/C=C2\C(=O)N(c3nc(-c4ccc(Br)cc4)cs3)N=C2c2ccccc2)ccc1O	-0.345	.	.	.	-86.7	53.5*	46.7	ATG4B confirm=66.5*
CCCCCCCCOC(=O)c1c(CSC(=N)N)n(C)c2cc(Br)c(OC(C)=O)cc12	0.652	136.0*	281.0*	105.0	17.7	40.4*	4.7	ATG4B confirm=64.8*
CCC(=O)n1nc(NCc2ccccc2OC)nc1NCc1ccccc1OC	-1.5	2.0	103.0	101.0	-5.4	41.0*	37.3
CCc1ccc(NC(=O)Cc2cn(C)c3ccccc23)cc1	-0.898	0.0	106.0	104.0	-0.8	-5.4	.
COc1ccccc1/C=N/Nc1nc(C)cc(C)n1	-0.0447	-32.0	93.0	89.0	-3.8	-6.4	.
c1ccc(CSc2nnc3c(n2)OC(c2ccco2)Nc2ccccc2-3)cc1 (stereo not drawn)	1.01	0.0	94.0	98.0	6.8	41.8*	8.2	ATG4B confirm=95.6*
O=C(O)c1cc(NN=Nc2cccc([N+](=O)[O-])c2)cc([N+](=O)[O-])c1	-1.33	-10.0	100.0	98.0	0.2	83.2*	86.7*
COc1ccc(/C=C/C(=O)Oc2cccc(/C=N/NC(=O)Cc3ccc(Br)cc3)c2)cc1	-0.0932	-16.0	88.0	92.0	3.7	-14.7	.
Nc1nc(SCC(=O)Nc2ccc3c(c2)CCC3)n[nH]1	-0.797	5.0	109.0	105.0	2.6	2.0	.
